# In ChEMBL document CHEMBL1123616, “Thromboxane synthase inhibitors. Synthesis and pharmacological activity of (R)-, (S)-, and (+/-)-2,2-dimethyl-6-[2-(1H-imidazol-1-yl)-1-[[(4-methoxyphenyl)- methoxy]methyl]ethoxy]hexanoic acids” (J Med Chem, 1987):
# Columns and labels:
# Assay type in all cases: functional
# [1] = test system: Cavia porcellus; assay: Inhibition of Collagen-induced Thromboxane (TXB2) in guinea pig whole blood ex vivo by oral 30 mg/kg administration of test compound.
# Procedure, shortened: (§1)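 Male Dunkin-Hartley guinea pigs (300-350 g), fasted overnight, dosed orally by gavage in 50% PEG 400/50% carboxymethylcellulose vehicle. Pentobarbitone anaesthesia 10 min before bleed at 1 h post-dose. Aortic blood was taken into citrate and stirred at 37 °C. Collagen (10 μg/mL) was added and incubated 5 min, then stopped with indomethacin. Plasma TxB2 was measured by RIA and normalized to 5.0×10^8 platelets/mL. Groups of ≥4 animals.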
# [2] = target: T1, Thromboxane-A synthase (Homo sapiens, UniProt P24557); assay: Inhibition of Thromboxane B2 formation in collagen-stimulated human platelets in platelet rich plasma.
# T1 sequence (P24557 whole entry): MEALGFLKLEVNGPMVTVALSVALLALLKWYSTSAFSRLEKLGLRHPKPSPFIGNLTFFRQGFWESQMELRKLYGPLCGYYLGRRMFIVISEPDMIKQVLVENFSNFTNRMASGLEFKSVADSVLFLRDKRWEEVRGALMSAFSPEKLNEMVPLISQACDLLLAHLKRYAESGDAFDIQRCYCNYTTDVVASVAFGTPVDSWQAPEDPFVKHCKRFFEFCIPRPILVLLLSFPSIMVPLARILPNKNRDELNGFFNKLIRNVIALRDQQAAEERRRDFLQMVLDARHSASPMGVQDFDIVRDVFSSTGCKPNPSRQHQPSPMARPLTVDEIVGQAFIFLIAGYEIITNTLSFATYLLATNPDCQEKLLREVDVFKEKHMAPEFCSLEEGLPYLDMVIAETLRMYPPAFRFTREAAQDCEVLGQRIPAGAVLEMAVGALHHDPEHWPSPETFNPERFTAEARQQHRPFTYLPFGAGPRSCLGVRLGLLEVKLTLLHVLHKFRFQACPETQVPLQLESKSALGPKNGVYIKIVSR
# [3] = test system: Cavia porcellus; assay: Inhibition of Collagen-induced Thromboxane (TXB2) in guinea pig whole blood ex vivo after 1 hr of 30 mg/kg oral administration of compound.; procedure, shortened: as §1
# [4] = test system: Cavia porcellus; assay: Inhibition of Collagen-induced serum Thromboxane (TXB2) in guinea pig whole blood ex vivo after 30 mg/kg oral administration of compound.; procedure, shortened: as §1
# [5] = test system: Cavia porcellus; assay: Inhibition of Collagen-induced Thromboxane (TXB2) in guinea pig whole blood ex vivo after 1 hr of 30 mg/kg oral administration of compound; procedure, shortened: as §1
# [6] = test system: Cavia porcellus; assay: Dose-related effect was determined 1 hr after oral administration in guinea pig and expressed as ED50 value; procedure, shortened: as §1
# [7] = test system: Cavia porcellus; assay: Inhibition of Collagen-induced serum Thromboxane (TXB2) generation in guinea pig whole blood ex vivo after 10 mg/kg oral administration of compound.; procedure, shortened: as §1
# [8] = test system: Cavia porcellus; assay: Inhibition of Collagen-induced Thromboxane (TXB2) generation in guinea pig whole blood ex vivo by oral 10 mg/kg administration of test compound.; procedure, shortened: as §1
# [9] = test system: Cavia porcellus; assay: Inhibition of Collagen-induced serum Thromboxane (TXB2) in guinea pig whole blood ex vivo after 10 mg/kg oral administration of compound.; procedure, shortened: as §1
# [10] = test system: Cavia porcellus; assay: Inhibition of Collagen-induced Thromboxane (TXB2) in guinea pig whole blood ex vivo after 1 hr of 10 mg/kg oral administration of compound.; procedure, shortened: as §1
IC50 [2] [nM],SMILES,Thromboxane B2 (TxB2) [1] [pg 0.1ml-1 500x10^3],inhibition in vivo at 30 mg/kg [4] [%],further results
17600,CCOC(=O)C(C)(C)CCCCOC(COCc1ccc(OC)cc1)Cn1ccnc1 (stereo unspecified),55,97,ED50 [3]: 6.7 mg/kg
560,COc1ccc(COCC(Cn2ccnc2)OCCCCCC(=O)O)cc1 (stereo unspecified),130,82,ED50 [3]: 10.5 mg/kg
730,COc1ccc(COCC(Cn2ccnc2)OCCCCC(=O)O)cc1 (stereo unspecified),1047,43,–
120,CCOC(=O)CCCCCOC(COCc1ccc(OC)cc1)Cn1ccnc1 (stereo unspecified),750,63,ED50 [5]: 13.5 mg/kg
1000,CCOC(=O)CCCCCCC(COCc1ccc(OC)cc1)Cn1ccnc1 (stereo unspecified),683,53,–
420,COc1ccc(COC[C@@H](Cn2ccnc2)OCCCCC(C)(C)C(=O)O)cc1,572,71,ED50 [3]: 12 mg/kg
36,COc1ccc(COC[C@H](Cn2ccnc2)OCCCCC(C)(C)C(=O)O)cc1,–,–,ED50 [6]: 1.4 mg/kg; inhibition in vivo at 10 mg/kg [7]: 95%; Thromboxane B2 (TxB2) [8]: 61.9 pg 0.1ml-1 500x10^3
> 20000,COc1ccc(COCC(Cn2ccnc2)OCCCCCCC(C)(C)C(=O)O)cc1 (stereo unspecified),–,–,–
1890,COc1ccc(COCC(Cn2ccnc2)OCCCCCCC(=O)O)cc1 (stereo unspecified),923,25,–
8330,COc1ccc(COCC(Cn2ccnc2)OCCC/C=C/C(=O)O)cc1 (stereo unspecified),1302,4,–
750,CCOC(=O)CCCCOC(COCc1ccc(OC)cc1)Cn1ccnc1 (stereo unspecified),2018,-11,–
4000,CCOC(=O)CCCCCCOC(COCc1ccc(OC)cc1)Cn1ccnc1 (stereo unspecified),2720,33,–
1430,COc1ccc(COCC(CCCCCCC(=O)O)Cn2ccnc2)cc1 (stereo unspecified),1620,-18,–
390,CCOC(=O)CCC/C=C/CC(COCc1ccc(OC)cc1)Cn1ccnc1 (stereo unspecified),1265,23,–
10000,CCOC(=O)/C=C/CCCOC(COCc1ccc(OC)cc1)Cn1ccnc1 (stereo unspecified),–,–,–
120,COc1ccc(COCC(Cn2ccnc2)OCCCCC(C)(C)C(=O)O)cc1 (racemic),153,87,ED50 [3]: 3.4 mg/kg
–,O=C(O)c1ccc(OCCn2ccnc2)cc1 [DAZOXIBEN],674,54,ED50 [3]: 9.3 mg/kg
–,COc1ccc2c(c1)c(CC(=O)O)c(C)n2C(=O)c1ccc(Cl)cc1 [INDOMETHACIN],–,–,inhibition in vivo at 10 mg/kg [9]: 99%; Thromboxane B2 (TxB2) [8]: 27 pg 0.1ml-1 500x10^3; ED50 at 10 mg/kg [10]: < 10 mg/kg
